From ChEMBL document CHEMBL1158068, “Chaetocochins A-C, epipolythiodioxopiperazines from Chaetomium cochliodes” (2006) come the findings set out here.

Converted amounts (≈) assume the structure as drawn.

What all share (type): functional
The nature of experiment [1]: Growth inhibition of human N-04 cells after 48 hrs by SRB assay. The note with it: N04, 48 h. The method in brief:
(§1)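 ATCC cancer lines (Bre-04 = MDA-MB-231, Lu-04 = NCI-H460, N-04 = SF-268), cultured per supplier instructions. Cells seeded in 96-well plates, incubated 16 h at 37 °C, then exposed to a range of compound concentrations for 48 h. Taxol served as positive control. Cytotoxicity read by colorimetric sulforhodamine B (SRB) chemosensitivity assay.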
In general terms: Sulforhodamine B stains cellular protein and so reports cell mass.

Experiment [2] in a line: Growth inhibition of human Bre-04 cells after 48 hrs by SRB assay. The note with it: Bre04, 48 h. The method in brief:
as §1

Experiment [3] in a line: Growth inhibition of human Lu-04 cells after 48 hrs by SRB assay. The note with it: Lu04, 48 h. In a few lines: as §1

The term GI50 denotes the concentration that inhibits growth by half. As to `CS[C@@]1(CO)C(=O)N(C)[C@@](Cc2cn([C@]34C[C@]5(SC)C(=O)N(C)[C@@](CO)(SC)C(=O)N5[C@H]3Nc3ccccc34)c3ccccc23)(SC)C(=O)N1C`, the 50% growth inhibitory concentration (GI50) is 0.2 µg/mL (≈ 0.259 µM) in experiment [1], 0.06 µg/mL (≈ 0.0778 µM) in experiment [2] and 0.05 µg/mL (≈ 0.0648 µM) in experiment [3].
With `CS[C@]12COCN3c4ccccc4[C@]4(C[C@]5(SC)C(=O)N(C)[C@@](CO)(SC)C(=O)N5[C@@H]34)n3cc(c4ccccc43)C[C@](SC)(C(=O)N1C)N(C)C2=O` [CHAETOCOCHIN A], the values for the GI50 in experiment [1], in experiment [2] and in experiment [3] were 7 µg/mL (≈ 8.94 µM), 4.1 µg/mL (≈ 5.24 µM) and 3.4 µg/mL (≈ 4.34 µM), respectively.
Take `CS[C@@]1(CO)C(=O)N(C)[C@@](Cc2cn([C@]34C[C@@]56SS[C@@](CO)(C(=O)N5[C@H]3Nc3ccccc34)N(C)C6=O)c3ccccc23)(SC)C(=O)N1C` [CHAETOCOCHIN C]: the GI50 came out at 0.4 µg/mL (≈ 0.54 µM) in experiment [1], 0.4 µg/mL (≈ 0.54 µM) in experiment [2] and 1.9 µg/mL (≈ 2.56 µM) in experiment [3].
In the case of `CC(=O)O[C@H]1C(=O)[C@@]2(C)[C@H]([C@H](OC(=O)c3ccccc3)[C@]3(O)C[C@H](OC(=O)[C@H](O)[C@@H](NC(=O)c4ccccc4)c4ccccc4)C(C)=C1C3(C)C)[C@]1(OC(C)=O)CO[C@@H]1C[C@@H]2O` [PACLITAXEL], the GI50 in experiment [1] was found to be 0.04 µg/mL (≈ 0.0468 µM); in experiment [2] it was 0.04 µg/mL (≈ 0.0468 µM); in experiment [3] it was 0.03 µg/mL (≈ 0.0351 µM).
